Among the data in ChEMBL document CHEMBL3414468, “N-benzoyl-1,5-benzothiazepine and its S-oxide as vasopressin receptor ligands: insight into the active stereochemistry around the seven-membered ring” (J Med Chem, 2015) are Ki and inhibition values, retold here.

The target in assay [1] is T1, Vasopressin V2 receptor (Homo sapiens, UniProt P30518). Kind of assay: Displacement of [3H]-(Arg8)-vasopressin from human vasopressin V2 receptor transfected in CHO cell membranes. In short, it runs like this:
(§1)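 Competition binding of [3H](Arg8)-vasopressin to human V1a or V2 receptors. Ki is reported as the mean of duplicate measurements. Where no Ki was given, percent inhibition of radioligand binding was read at 10 μM test compound.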
On the technique in general: Displacement assays read how much labelled ligand stays bound in the presence of the test substance.

Assay [2] has as its target T2, Vasopressin V1a receptor (Homo sapiens, UniProt P37288). The assay can be described thus: Displacement of [3H]-(Arg8)-vasopressin from human vasopressin V1a receptor transfected in CHO cell membranes. The method in brief: as §1
Target sequence in this assay (P37288 whole entry): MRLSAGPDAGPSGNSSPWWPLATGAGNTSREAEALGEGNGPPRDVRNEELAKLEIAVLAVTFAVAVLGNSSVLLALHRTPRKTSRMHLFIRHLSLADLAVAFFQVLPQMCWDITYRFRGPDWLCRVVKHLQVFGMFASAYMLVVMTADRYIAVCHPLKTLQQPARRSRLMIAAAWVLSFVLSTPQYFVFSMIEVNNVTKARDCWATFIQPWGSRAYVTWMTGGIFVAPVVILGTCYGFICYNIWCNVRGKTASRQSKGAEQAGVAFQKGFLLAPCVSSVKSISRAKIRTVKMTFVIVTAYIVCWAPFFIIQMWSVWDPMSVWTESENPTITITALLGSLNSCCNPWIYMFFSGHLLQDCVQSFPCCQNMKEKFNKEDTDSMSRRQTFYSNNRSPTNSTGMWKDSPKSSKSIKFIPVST
Assay [3] addresses T1, Vasopressin V2 receptor. Kind of assay: Displacement of [3H]-(Arg8)-vasopressin from human vasopressin V2 receptor transfected in CHO cell membranes at 10 uM relative to control. The method in brief:
as §1

The target in assay [4] is T2, Vasopressin V1a receptor. The assay can be described thus: Displacement of [3H]-(Arg8)-vasopressin from human vasopressin V1a receptor transfected in CHO cell membranes at 10 uM relative to control. In short, it runs like this: as §1
Target sequence in this assay (P37288 whole entry, looked up): as the sequence (P37288 whole entry) above

Values joined by “and” are separate entries in the source; they are usually repeats but may differ in a detail not shown here. Identical values can stand only once.

T1 sequence (P30518 whole entry): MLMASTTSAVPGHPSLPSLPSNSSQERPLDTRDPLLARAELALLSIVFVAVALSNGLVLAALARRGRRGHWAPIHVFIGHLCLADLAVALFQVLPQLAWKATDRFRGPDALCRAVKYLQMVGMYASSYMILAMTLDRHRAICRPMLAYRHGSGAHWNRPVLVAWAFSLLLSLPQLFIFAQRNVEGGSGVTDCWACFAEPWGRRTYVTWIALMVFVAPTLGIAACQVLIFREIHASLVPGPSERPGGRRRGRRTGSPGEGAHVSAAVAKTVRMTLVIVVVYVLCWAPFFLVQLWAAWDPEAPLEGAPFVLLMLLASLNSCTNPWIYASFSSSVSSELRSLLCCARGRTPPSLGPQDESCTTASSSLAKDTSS

Consider `Cc1ccccc1C(=O)Nc1ccc(C(=O)N2CCCSc3ccccc32)cc1`, for which the Ki (usually a measure of affinity in units of concentration, obtained from inhibition or displacement) on Vasopressin V2 receptor [1] came to 21 nM; on Vasopressin V1a receptor [2], 68 nM.

For the compound `Cc1ccccc1C(=O)Nc1ccc(C(=O)N2CCCSc3cccc(C)c32)cc1`, the Ki was 360 nM and 184 nM and 1800 nM at Vasopressin V2 receptor [1]; 37 nM and 19 nM and 147 nM at Vasopressin V1a receptor [2].

On to `Cc1ccccc1C(=O)Nc1ccc(C(=O)N2CCCSc3c(C)cccc32)cc1`, for which the figures for the Ki at Vasopressin V2 receptor [1] and at Vasopressin V1a receptor [2] were 880 nM and 48 nM, respectively.

With `Cc1ccccc1C(=O)Nc1ccc(C(=O)N2CCCN(C)c3cccc(C)c32)cc1`, the Ki on Vasopressin V2 receptor [1] is 130 nM and 98 nM and 310 nM; on Vasopressin V1a receptor [2], 5.9 nM and 4.4 nM and 13 nM.

As to `Cc1ccccc1C(=O)Nc1ccc(C(=O)N2CCC[S+]([O-])c3ccccc32)cc1` (racemic), the Ki on Vasopressin V2 receptor [1] was 870 nM; on Vasopressin V1a receptor [2], 910 nM.

In the case of `Cc1ccccc1C(=O)Nc1ccc(C(=O)N2CCC[S+]([O-])c3c(C)cccc32)cc1` (racemic), the inhibition (commonly how much of the control response was suppressed) on Vasopressin V2 receptor [3] was 34%. In addition, the Ki on Vasopressin V1a receptor [2] worked out at 870 nM.

Take `Cc1ccccc1C(=O)Nc1ccc(C(=O)N2CCC[S@@+]([O-])c3cccc(C)c32)cc1` (racemic): the inhibition came out at 22% at Vasopressin V2 receptor [3] and 55% on Vasopressin V1a receptor [4].

`Cc1ccccc1C(=O)Nc1ccc(C(=O)N2CCC[S@@+]([O-])c3ccccc32)cc1` (stereo in doubt; (+)) [listing 1 of 2 here] registered a Ki at Vasopressin V2 receptor [1] of 1240 nM.

`Cc1ccccc1C(=O)Nc1ccc(C(=O)N2CCC[S@@+]([O-])c3c(C)cccc32)cc1` (stereo in doubt; (+)) [listing 1 of 2 here] displayed a Ki on Vasopressin V1a receptor [2] of 660 nM.

As to `Cc1ccccc1C(=O)Nc1ccc(C(=O)N2CCC[S@@+]([O-])c3c(C)cccc32)cc1` (stereo in doubt; (+)) [listing 2 of 2 here], the inhibition on Vasopressin V2 receptor [3] worked out at 48%.

The compound `Cc1ccccc1C(=O)Nc1ccc(C(=O)N2CCC[S@@+]([O-])c3ccccc32)cc1` (stereo in doubt; (+)) [listing 2 of 2 here] had an inhibition at Vasopressin V1a receptor [4] of 57%.

In the case of `Cc1ccccc1C(=O)Nc1ccc(C(=O)N2CCC[S@@+]([O-])c3ccccc32)cc1` (stereo in doubt; (-)), the Ki at Vasopressin V2 receptor [1] is 820 nM; on Vasopressin V1a receptor [2], 550 nM.

With `Cc1ccccc1C(=O)Nc1ccc(C(=O)N2CCC[S@@+]([O-])c3c(C)cccc32)cc1` (stereo in doubt; (-)), the values for the inhibition at Vasopressin V2 receptor [3] and at Vasopressin V1a receptor [4] were 0% and 53%, respectively.
